Results as given in publication PMC8320615 (Current Research in Toxicology, 2021).
Where two headings read alike, the source gives them in different places.

What was measured:
[1] = MTT cytotoxicity on HepaRG cells in HK-2/HepaRG co-culture; type: cell-based; settings: human; for IC50 at 24 h / IC50 at 48 h: HepaRG cells in co-culture with HK-2 cells (IdMOC plates)
Outline: (§1)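 HK-2 (RPMI-1640) and HepaRG (William's E plus Tox supplement), passages 10–15, seeded together in IdMOC plates and allowed 4 h at 37 °C, 5% CO2. Test compound at several concentrations, DMSO ≤0.5% final, for 24 h and 48 h; MTT read-out. Triptolide positive control: 10 μmol/L for HK-2, 25 μmol/L for HepaRG. IC50 by nonlinear regression; mean ± SD. 48 h IC50 under 100 μM scored toxic.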

[2] = MTT cytotoxicity on HK-2 cells in HK-2/HepaRG co-culture; type: cell-based; settings: human; for IC50 at 24 h / IC50 at 48 h: HK-2 cells in co-culture with HepaRG cells (IdMOC plates)
Outline: as §1

HepaRG cells = experiment: MTT cytotoxicity on HepaRG cells in HK-2/HepaRG co-culture; type: cell-based; settings: co-culture; for IC50: MTT; for effect on viability of HepaRG cells (in words): per Table 3
Outline: as §1

HK-2 cells [3] = experiment: MTT cytotoxicity on HK-2 cells in HK-2/HepaRG co-culture; type: cell-based; settings: co-culture; for IC50: MTT
Outline: as §1

[4] = Outline: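 Liver call by software prediction over five injury markers (AlkPhos, GGT, LDH, SGOT, SGPT), positive when three are positive. Kidney call by a self-built QSAR classifier (accuracy 76.7%) giving positive/negative. In vitro, 48 h MTT IC50 under 100 μM in HK-2/HepaRG co-culture counted as toxic. Compounds flagged when either approach was positive.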
[5] = reported in the literature ref Wang et al., 2009; cited from earlier work
HK-2 cells [6] = experiment: MTT cytotoxicity on HK-2 cells in single culture; type: cell-based; settings: Homo sapiens, HK-2, 24 h, read-out: IC50 HK-2 Single culture
Outline: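 HK-2 cells (passages 10–15) in RPMI-1640 with 10% FBS at 37 °C, 5% CO2, cultured alone and exposed 24 h to a range of test compound concentrations, DMSO ≤0.5% final; vehicle control 0.5% DMSO. Viability by MTT; IC50 from nonlinear regression.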

[7] = read-out: Hepatic cytotoxicity IC50 HepaRG 24 h, 24 h
[8] = read-out: Hepatic cytotoxicity IC50 HepaRG 48 h, 48 h
[9] = read-out: Renal cytotoxicity IC50 HK-2 24 h, 24 h
[10] = read-out: Renal cytotoxicity IC50 HK-2 48 h, 48 h

| Compound | IC50 at 24 h [1] [µM] | IC50 at 48 h [1] [µM] | IC50 at 24 h [2] [µM] | IC50 at 48 h [2] [µM] | IC50 (HepaRG cells; [7]) [µM] | IC50 (HepaRG cells; [8]) [µM] | IC50 (HK-2 cells [3]; [9]) [µM] | IC50 (HK-2 cells [3]; [10]) [µM] | other results |
| --- | --- | --- | --- | --- | --- | --- | --- | --- | --- |
| O=C1c2ccccc2C(=O)c2ccccc21 [No. 17, 9,10-Anthracenedione] | 93.4 | 84.4 | > 500 | 138 | – | – | – | – | – |
| CC(=O)OC[C@H]1O[C@@H](Oc2cc(O)cc3cc4oc(C)cc(=O)c4c(O)c23)[C@H](O)[C@@H](O)[C@@H]1O [No. 24, Nor-rubrofusarin-6-O-β-D-(6’-O-acetyl)glucopyranoside] | – | – | – | – | > 500 | 226 | > 500 | > 500 | – |
| COc1cc2c(c(O)c1OC)C(=O)c1c(cc(C)c(O)c1OC)C2=O [No. 2, Obtusin] | – | – | – | – | 298 | 81.2 | 50.5 | 57.8 | both hepatotoxicity and nephrotoxicity (in words) [4]: both hepatotoxicity and nephrotoxicity |
| O=C(O)c1cc(O)c2c(c1)C(=O)c1cccc(O[C@@H]3O[C@H](CO)[C@@H](O)[C@H](O)[C@H]3O)c1C2=O [No. 15, Rhein-8-O-β-D-glucoside] | – | – | – | – | > 500 | 208 | > 500 | 108 | – |
| O=C1c2cccc(O)c2C(=O)c2c(O)cc(CO)cc21 [No. 10, Aloe-emodin] | > 500 | 96.2 | > 500 | 134 | – | – | – | – | effect on viability of HepaRG cells (in words) (HepaRG cells): decreased the viability of HepaRG cells; nephrotoxicity in vivo (in words) [5]: nephrotoxic |
| O=C(O)c1cc(O)c2c(c1)C(=O)c1cccc(O)c1C2=O [No. 11, Rhein] | 307 | 36.1 | 229 | 44.1 | – | – | – | – | effect on viability of HepaRG cells (in words) (HepaRG cells): decreased the viability of HepaRG cells; effect on viability of HK-2 cells (in words) (HK-2 cells [3]; per Table 3): reduced the viability of HK-2 cells; both hepatotoxicity and nephrotoxicity (in words) [4]: both hepatotoxicity and nephrotoxicity |
| 9-Dehydroxyeurotinone (EDG) [No. 21] | – | – | – | – | 448 | 331 | 380 | 111 | – |
| COc1c(O)c(C)cc2c1C(=O)c1c(ccc(O)c1O)C2=O [No. 7, 1,2,7-trihydroxy-8-methoxy-6-methyl-9,10-anthraquinone] | > 500 | 44.2 | > 500 | > 500 | – | – | – | – | – |
| COc1cc2c(c(OC)c1OC)C(=O)c1c(cc(C)c(O)c1OC)C2=O [No. 1, Chryso-obtusin] | 71.9 | 388 | 53 | 33.6 | – | – | – | – | – |
| Cc1cc(O)c2c(c1)C(=O)c1cccc(O)c1C2=O [No. 9, Chrysophanol] | > 500 | 170 | > 500 | 93.9 | – | – | – | – | – |
| COc1ccc2c(c1OC)C(=O)c1c(cc(C)c(O)c1OC)C2=O [No. 4, 1,7,8-methoxyl-2-hydroxyl-3-methyl-anthraquinone] | – | – | – | – | 420 | 192 | 332 | 37.5 | – |
| Cc1cc2c(c(O)c1O)C(=O)c1c(O)cc(O)cc1C2=O [No. 13, Alaternin (quinone)] | – | – | – | – | > 500 | > 500 | > 500 | > 500 | – |
| COc1c(O)c(C)cc2c1C(=O)c1c(O)cccc1C2=O [No. 3, Obtusifoline] | 117 | 35 | 310 | 389 | – | – | – | – | – |
| Cc1cc(O)c2c(c1)C(=O)c1cc(O)cc(O)c1C2=O [No. 8, Emodin] | 125 | 31.9 | 89 | 122 | – | – | – | – | effect on viability of HepaRG cells (in words) (HepaRG cells): decreased the viability of HepaRG cells; IC50 (HK-2 cells [6]): 140 µM; both hepatotoxicity and nephrotoxicity (in words) [4]: both hepatotoxicity and nephrotoxicity |
| 2-O-β-D-Glucoside-9-dehydroxyeurotinone [No. 22] | – | – | – | – | > 500 | > 500 | > 500 | > 500 | – |
| COc1c(O[C@@H]2O[C@H](CO)[C@@H](O)[C@H](O)[C@H]2O)cc2c(c1O)C(=O)c1c(cc(C)c(O)c1OC)C2=O [No. 20, Glucoaurantio-obtusin] | – | – | – | – | 154 | – | > 500 | – | – |
| COc1c(O)cc2c(c1O)C(=O)c1c(cc(C)c(O)c1OC)C2=O [No. 5, Aurantio-obtusin] | 333 | 75.5 | > 500 | 117 | – | – | – | – | effect on viability of HepaRG cells (in words) (HepaRG cells): decreased the viability of HepaRG cells |
| CC(C)[C@]12O[C@H]1[C@@H]1O[C@]13[C@]1(O[C@H]1C[C@H]1C4=C(CC[C@@]13C)C(=O)OC4)[C@@H]2O [Triptolide, reference compound] | – | – | – | – | – | – | – | – | viability at 25 μmol/L ([1]; HepaRG cells co-cultured with HK-2 cells in IdMOC plates): 50.5 ± 5.68%; viability at 10 μmol/L ([2]; HK-2 cells co-cultured with HepaRG cells in IdMOC plates): 43.6 ± 2.26% |
| CC(=O)c1c(C)cc2cc(O)cc(O[C@@H]3O[C@H](CO)[C@@H](O)[C@H](O)[C@H]3O)c2c1O [No. 25, 6-Hydroxymusizin-8-O-β-D-glucopyranoside] | – | – | – | – | > 500 | 317 | > 500 | > 500 | – |
| COc1c(O[C@@H]2O[C@H](CO)[C@@H](O)[C@H](O)[C@H]2O)c(C)cc2c1C(=O)c1c(O)cccc1C2=O [No. 16, Obtusifoline-2-O-β-D-glucoside] | – | – | – | – | 108 | 98.5 | 270 | 251 | – |
| COc1c(O)c(C)cc2c1C(=O)c1c(cc(O)c(O)c1O)C2=O [No. 6, 1,2,3,7-tetrahydroxy-8-methoxy-6-methyl-anthraquinone] | > 500 | 209 | > 500 | 283 | – | – | – | – | – |
| COc1cc(O)c2c(c1)C(=O)c1cc(C)cc(O)c1C2=O [No. 12, Physcion] | > 500 | 73.6 | > 500 | 196 | – | – | – | – | – |
| COc1cc2c(c(O)c1OC)C(=O)c1c(cc(C)c(O[C@@H]3O[C@H](CO)[C@@H](O)[C@H](O)[C@H]3O)c1OC)C2=O [No. 18, Gluco-obtusin] | – | – | – | – | 178 | 125 | 255 | > 500 | – |
